Measured values from ChEMBL document CHEMBL3112500, “Synthesis and biological evaluation of allylated and prenylated mono-carbonyl analogs of curcumin as anti-inflammatory agents” (Eur J Med Chem, 2014).
One block for each molecule: values may come before it. Calls of active or inactive are those of the source. The rule behind the calls is not given here.

Key:
[1] = Cytotoxicity against human HL-7702 cells at 10 uM after 24 hrs by MTT assay; type: cell-based; conditions: l02, 24 h
Summary of the method: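 HL-7702 cells, 5000 per well, in 1640 medium with 5% heat-inactivated serum, 37 °C, 5% CO₂. Compounds in DMSO, diluted in medium to final 10 µM, applied for 24 h. MTT (5 mg/ml in 0.9% NaCl) added for 3 h, then cells dissolved in DMSO and absorbance read at 570 nm.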

RAW264.7 [2] = experiment: Antiinflammatory activity in mouse RAW264.7 cells assessed as inhibition of LPS-induced IL-6 release pretreated at 10 uM for 2 hrs prior LPS challenge measured after 22 hrs post challenge by ELISA; type: functional
Summary of the method: (§1)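 RAW 264.7 cells plated at 4.0 × 10⁵ per plate overnight (37 °C, 5% CO₂). Pretreated 2 h, then stimulated with LPS 0.5 µg/ml (in PBS) for 22 h. Medium TNF-α and IL-6 measured by ELISA, normalized to total cell protein (Bio-Rad assay) and expressed as percent of LPS control. Mean ± SE, 3–5 independent experiments.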

RAW264.7 [3] = experiment: Antiinflammatory activity in mouse RAW264.7 cells assessed as inhibition of LPS-induced IL-6 gene expression pretreated at 10 uM for 2 hrs prior LPS challenge measured after 6 hrs post challenge by RT-qPCR analysis; type: functional, cell-based
Summary of the method: (§2)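 RAW 264.7 cells in DMEM with 10% FBS, plated at 4.0 × 10⁵ per plate overnight at 37 °C, 5% CO₂. Pretreatment 2 h, then LPS 0.5 µg/ml for 6 h. IL-6, TNF-α and IL-1β mRNA quantified by RT-qPCR, normalized to β-actin mRNA and expressed as ratio to DMSO. Mean ± SD of 3–5 independent experiments.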

RAW264.7 [4] = experiment: Antiinflammatory activity in mouse RAW264.7 cells assessed as inhibition of LPS-induced IL-6 release pretreated for 2 hrs prior LPS challenge measured after 22 hrs post challenge by ELISA; type: functional, cell-based
Summary of the method: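 Dose series in RAW 264.7 cells: pretreatment at 1.1, 3.3 and 10 µM for 2 h, then LPS 0.5 µg/ml for 22 h. Medium IL-6 determined by ELISA and normalized to total protein.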

RAW264.7 [5] = experiment: Antiinflammatory activity in mouse RAW264.7 cells assessed as inhibition of LPS-induced IL-1beta gene expression pretreated at 10 uM for 2 hrs prior LPS challenge measured after 6 hrs post challenge by RT-qPCR analysis; type: functional, cell-based; summary of the method: as §2
RAW264.7 [6] = experiment: Antiinflammatory activity in mouse RAW264.7 cells assessed as inhibition of LPS-induced TNF-alpha gene expression pretreated at 10 uM for 2 hrs prior LPS challenge measured after 6 hrs post challenge by RT-qPCR analysis; type: functional, cell-based; summary of the method: as §2
RAW264.7 [7] = experiment: Antiinflammatory activity in mouse RAW264.7 cells assessed as inhibition of LPS-induced TNFalpha release pretreated at 10 uM for 2 hrs prior LPS challenge measured after 22 hrs post challenge by ELISA; type: functional; summary of the method: as §1
[8] = Chemical stability of the compound in phosphate buffer at pH 7.4 at 20 uM up to 25 mins by UV-visible absorption spectrum assay; type: physicochemical; conditions: pH 7.4, 25 min
[9] = Chemical stability of the compound in phosphate buffer at pH 7.4 assessed as compound degradation at 20 uM up to 25 mins by UV-visible absorption spectrum assay; type: physicochemical; conditions: read-out: Drug degradation
[10] = system: Peritoneal macrophage cell; experiment: Antiinflammatory activity in mouse peritoneal macrophages assessed as inhibition of LPS-induced IL6 protein expression pretreated for 2 hrs prior LPS challenge measured after 22 hrs post challenge by ELISA; type: functional, cell-based
Summary of the method: (§3)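 Peritoneal macrophages from ICR mice elicited by i.p. thioglycollate, collected by lavage with PBS containing 30 mM EDTA, in RPMI-1640, nonadherent cells washed off at 3 h. Plated at 4.0 × 10⁵ per 35 mm plate. Pretreatment 2 h, then LPS 0.5 µg/ml for 22 h. IL-6 and TNF-α in medium measured by ELISA, normalized to total protein. 3 independent experiments.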

Mus musculus = experiment: Antiinflammatory activity in C57BL/6 mouse sepsis model assessed as increase in survival rate at 10 mg/kg, iv administered 15 mins prior LPS-challenge measured after 7 days; type: functional
Summary of the method: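 Male C57BL/6 mice (18–22 g) were dosed i.v. 15 min before i.p. LPS at 20 mg/kg. Drug solution was 2 mg/ml in macrogol 15 hydroxystearate (5–10%), with or without medium-chain triglycerides (0.5–2%). Controls received vehicle (10% solubilizer, 2% MCT). Survival was recorded every 12 h for 7 days; n = 9 per group.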

[11] = system: Peritoneal macrophage cell; experiment: Antiinflammatory activity in mouse peritoneal macrophages assessed as inhibition of LPS-induced TNFalpha protein expression pretreated for 2 hrs prior LPS challenge measured after 22 hrs post challenge by ELISA; type: functional, cell-based; summary of the method: as §3

Structure (SMILES): C=CCc1cc(/C=C/C(=O)/C=C/c2c(F)cccc2Br)ccc1OC
Activity [1]: Non-toxic | inhibition at 10 µM (RAW264.7 [2]): 20%

Structure (SMILES): C=CCc1cc(/C=C/C(=O)/C=C/c2cc(OC)c(OC)cc2OC)ccc1OC
Activity [1]: Non-toxic | inhibition (RAW264.7 [3]): Active | inhibition (RAW264.7 [4]): Dose-dependent effect | inhibition (RAW264.7 [5]): Active | inhibition (RAW264.7 [6]): Active | inhibition (RAW264.7 [7]): Active | inhibition at 10 µM (RAW264.7 [2]): 20%

Stability [8]: Stable
Structure (SMILES): C=CCc1cc(/C=C/C(=O)/C=C/c2cc(F)ccc2Br)ccc1OC
Activity [1]: Non-toxic | inhibition (RAW264.7 [3]): Active | inhibition (RAW264.7 [4]): Dose-dependent effect | inhibition (RAW264.7 [5]): Active | inhibition (RAW264.7 [6]): Active | inhibition (RAW264.7 [7]): Active | inhibition at 10 µM (RAW264.7 [2]): 20%

degraded at 25 min, 20 µM [9]: > 45%
Structure (SMILES): COc1cc(/C=C/C(=O)CC(=O)/C=C/c2ccc(O)c(OC)c2)ccc1O [CURCUMIN]
Activity [1]: Non-toxic | inhibition (RAW264.7 [3]): Active | inhibition (RAW264.7 [5]): Active | inhibition (RAW264.7 [6]): Active | inhibition at 10 µM (RAW264.7 [2]): 20%

Structure (SMILES): C=CCc1cc(/C=C/C(=O)/C=C/c2cc(F)ccc2OC)ccc1OC
Activity [1]: Non-toxic | inhibition at 10 µM (RAW264.7 [2]): 20%

Structure (SMILES): C=CCc1cc(/C=C2\CC/C(=C\c3ccc(O)c(CC=C)c3)C2=O)ccc1O
Activity [1]: Non-toxic | inhibition at 10 µM (RAW264.7 [2]): 20%

Structure (SMILES): C=CCc1cc(/C=C/C(=O)/C=C/c2ccc(OC(C)(C)C)cc2)ccc1OC
Activity [1]: Non-toxic | inhibition at 10 µM (RAW264.7 [2]): 20%

Structure (SMILES): C=CCc1cc(/C=C2\CC/C(=C\c3ccc(OC4CCCCO4)c(CC=C)c3)C2=O)ccc1OC1CCCCO1 (stereo not given)
Activity [1]: Non-toxic

Structure (SMILES): C=CCc1cc(/C=C/C(=O)/C=C/c2cccc(Br)c2)ccc1OC
Activity [1]: Non-toxic | inhibition at 10 µM (RAW264.7 [2]): 20%

Structure (SMILES): COc1ccc(/C=C/C(=O)/C=C/c2ccc(OCC=C(C)C)cc2)cc1OC
Activity [1]: Non-toxic | inhibition at 10 µM (RAW264.7 [2]): 20%

Structure (SMILES): C=CCOc1ccc(/C=C/C(=O)/C=C/c2ccc(F)cc2)c(O)c1
Activity [1]: Non-toxic | inhibition at 10 µM (RAW264.7 [2]): 20%

Structure (SMILES): C=CCc1cc(/C=C/C(=O)/C=C/c2ccc(OC)c(OC)c2)ccc1O
Activity [1]: Non-toxic | inhibition (RAW264.7 [3]): Active | inhibition (RAW264.7 [4]): Dose-dependent effect | inhibition (RAW264.7 [5]): Active | inhibition (RAW264.7 [6]): Active | inhibition at 10 µM (RAW264.7 [2]): 20%

Structure (SMILES): C=CCc1cc(/C=C/C(=O)/C=C/c2ccc(C(F)(F)F)cc2)ccc1OC
Activity [1]: Non-toxic | inhibition at 10 µM (RAW264.7 [2]): 20%

Structure (SMILES): C=CCOc1ccc(/C=C/C(=O)/C=C/c2ccc(OCC=C)cc2)cc1
Activity [1]: Non-toxic

Structure (SMILES): C=CCOc1ccc(/C=C/C(=O)/C=C/c2ccc(OC)c(OC)c2)cc1
Activity [1]: Non-toxic

Structure (SMILES): C=CCc1cc(/C=C/C(=O)/C=C/c2ccc(Br)cc2)ccc1OC
Activity [1]: Non-toxic | inhibition at 10 µM (RAW264.7 [2]): 20%

Structure (SMILES): C=CCc1cc(/C=C/C(=O)/C=C/c2ccc(N3CCOCC3)cc2)ccc1OC
Activity [1]: Non-toxic | inhibition (RAW264.7 [3]): Active | inhibition (RAW264.7 [4]): Dose-dependent effect | inhibition (RAW264.7 [5]): Active | inhibition (RAW264.7 [6]): Active | inhibition at 10 µM (RAW264.7 [2]): 20%

Structure (SMILES): C=CCc1cc(/C=C/C(=O)/C=C/c2ccc([N+](=O)[O-])cc2)ccc1O
Activity [1]: Non-toxic | inhibition at 10 µM (RAW264.7 [2]): 20%

Stability [8]: Stable
Structure (SMILES): C=CCc1cc(/C=C/C(=O)/C=C/c2ccc(O)c(CC=C)c2)ccc1O
Activity [1]: Non-toxic | inhibition (RAW264.7 [3]): Active | inhibition (RAW264.7 [4]): Dose-dependent effect | inhibition (RAW264.7 [5]): Active | inhibition (RAW264.7 [6]): Active | inhibition (RAW264.7 [7]): Active | inhibition at 10 µM (RAW264.7 [2]): 96.4%

Structure (SMILES): C=CCOc1ccc(/C=C/C(=O)/C=C/c2ccc(OC)c(CC=C)c2)cc1
Activity [1]: Non-toxic | inhibition at 10 µM (RAW264.7 [2]): 20%

Structure (SMILES): C=CCc1cc(/C=C/C(=O)/C=C/c2ccc(OC)c(OC)c2)ccc1OC
Activity [1]: Non-toxic | inhibition at 10 µM (RAW264.7 [2]): 20%

Structure (SMILES): C=CCc1cc(/C=C/C(=O)/C=C/c2cccc(Cl)c2Cl)ccc1OC
Activity [1]: Non-toxic | inhibition at 10 µM (RAW264.7 [2]): 20%

Structure (SMILES): CC(C)=CCOc1ccc(/C=C2\CCC/C(=C\c3ccc(OCC=C(C)C)cc3)C2=O)cc1
Activity [1]: Non-toxic | inhibition at 10 µM (RAW264.7 [2]): 20%

Structure (SMILES): COc1cc(/C=C2\CC/C(=C\c3ccc(OCC=C(C)C)c(OC)c3)C2=O)ccc1OCC=C(C)C
Activity [1]: Non-toxic | inhibition at 10 µM (RAW264.7 [2]): 20%

Structure (SMILES): C=CCc1cc(/C=C/C(=O)/C=C/c2ccccc2Cl)ccc1OC
Activity [1]: Non-toxic | inhibition at 10 µM (RAW264.7 [2]): 20%

Structure (SMILES): C=CCc1cc(/C=C/C(=O)/C=C/c2cc(Br)ccc2Br)ccc1OC
Activity [1]: Non-toxic | inhibition (RAW264.7 [3]): Active | inhibition (RAW264.7 [4]): Dose-dependent effect | inhibition (RAW264.7 [5]): Active | inhibition [10]: Dose-dependent effect | inhibition (RAW264.7 [6]): Active | survival at 10 mg/kg (Mus musculus): 45% | inhibition at 10 µM (RAW264.7 [7]): 67.5% | inhibition at 10 µM (RAW264.7 [2]): 91.1% | inhibition [11]: Dose-dependent effect | Stability [8]: Stable

Structure (SMILES): CC(C)=CCOc1ccc(/C=C2\CC/C(=C\c3ccc(OCC=C(C)C)cc3O)C2=O)c(O)c1
Activity [1]: Non-toxic | inhibition at 10 µM (RAW264.7 [2]): 20%

Structure (SMILES): C=CCc1cc(/C=C/C(=O)/C=C/c2ccc3ccccc3c2)ccc1OC
Activity [1]: Non-toxic | inhibition at 10 µM (RAW264.7 [2]): 20%

Structure (SMILES): C=CCc1cc(/C=C/C(=O)/C=C/c2ccccc2C(F)(F)F)ccc1OC
Activity [1]: Non-toxic

Structure (SMILES): C=CCc1cc(/C=C/C(=O)/C=C/c2ccc(N(C)C)cc2)ccc1OC
Activity [1]: Non-toxic | inhibition at 10 µM (RAW264.7 [2]): 20%

Structure (SMILES): CC(C)=CCOc1ccc(/C=C/C(=O)/C=C/c2ccc(OCC=C(C)C)cc2)cc1
Activity [1]: Non-toxic

Structure (SMILES): C=CCc1cc(/C=C/C(=O)/C=C/c2ccc(N3CCCCC3)cc2)ccc1OC
Activity [1]: Non-toxic | inhibition at 10 µM (RAW264.7 [2]): 20%

Structure (SMILES): COc1cc(/C=C/C(=O)/C=C/c2ccc(OCC=C(C)C)c(OC)c2)ccc1OCC=C(C)C
Activity [1]: Non-toxic | inhibition at 10 µM (RAW264.7 [2]): 20%

Structure (SMILES): C=CCc1cc(/C=C/C(=O)/C=C/c2cc(F)ccc2F)ccc1OC
Activity [1]: Non-toxic
